Activity calls are given as the source filed them.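 How the source made its calls, unless noted: active means viability at or below 30% in both replicate assays; inconclusive means viability at or below 30% in just one of the two assays; inactive means the rest.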
Legend:
[1] = target: Pantothenate synthetase (Mycobacterium tuberculosis (strain ATCC 25618 / H37Rv)) (UniProt P9WIL5); test: Coupled enzyme confirmation of inhibitors against recombinant Mtb PanC (AID 375; call rule not given here;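 further: 0% = full reaction with vehicle and 100% = no enzyme background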); conditions: coupled enzyme assay; at 10 µM, stronger effect = higher value
Sequence of Pantothenate synthetase (Mycobacterium tuberculosis (strain ATCC 25618 / H37Rv)) (P9WIL5 whole entry, looked up): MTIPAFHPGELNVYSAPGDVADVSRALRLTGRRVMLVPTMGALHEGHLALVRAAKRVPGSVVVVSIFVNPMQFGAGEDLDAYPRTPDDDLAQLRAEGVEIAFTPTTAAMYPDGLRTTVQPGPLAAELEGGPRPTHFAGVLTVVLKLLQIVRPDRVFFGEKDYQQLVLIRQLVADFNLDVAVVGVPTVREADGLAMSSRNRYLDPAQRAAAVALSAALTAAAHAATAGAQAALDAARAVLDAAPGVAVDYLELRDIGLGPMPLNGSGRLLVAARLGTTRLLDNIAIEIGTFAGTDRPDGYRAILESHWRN

[2] = Her2 expression decrease, cell viability multiplex – SKBR3 breast tumor cells, AlphaScreen, ATP viability, primary screen (AID 461;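 active means Her2 level under about 52% in both replicate screens, with viability over 70% of control, limit read from the data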;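 on Her2 level: lower value means less Her2 protein in the cells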;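 on viability: percent of carrier control wells set as 100% viability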); conditions: SKBR3 Her2 protein level, 18-24 h, measured here: SKBR3 viability, ATP luminescence, at 10 µM
[3] = target: Receptor tyrosine-protein kinase erbB-2 (Homo sapiens) (UniProt P04626); test: as above; conditions: 18-24 h, at 10 µM, stronger effect = lower value
Sequence of Receptor tyrosine-protein kinase erbB-2 (Homo sapiens) (P04626 whole entry, looked up): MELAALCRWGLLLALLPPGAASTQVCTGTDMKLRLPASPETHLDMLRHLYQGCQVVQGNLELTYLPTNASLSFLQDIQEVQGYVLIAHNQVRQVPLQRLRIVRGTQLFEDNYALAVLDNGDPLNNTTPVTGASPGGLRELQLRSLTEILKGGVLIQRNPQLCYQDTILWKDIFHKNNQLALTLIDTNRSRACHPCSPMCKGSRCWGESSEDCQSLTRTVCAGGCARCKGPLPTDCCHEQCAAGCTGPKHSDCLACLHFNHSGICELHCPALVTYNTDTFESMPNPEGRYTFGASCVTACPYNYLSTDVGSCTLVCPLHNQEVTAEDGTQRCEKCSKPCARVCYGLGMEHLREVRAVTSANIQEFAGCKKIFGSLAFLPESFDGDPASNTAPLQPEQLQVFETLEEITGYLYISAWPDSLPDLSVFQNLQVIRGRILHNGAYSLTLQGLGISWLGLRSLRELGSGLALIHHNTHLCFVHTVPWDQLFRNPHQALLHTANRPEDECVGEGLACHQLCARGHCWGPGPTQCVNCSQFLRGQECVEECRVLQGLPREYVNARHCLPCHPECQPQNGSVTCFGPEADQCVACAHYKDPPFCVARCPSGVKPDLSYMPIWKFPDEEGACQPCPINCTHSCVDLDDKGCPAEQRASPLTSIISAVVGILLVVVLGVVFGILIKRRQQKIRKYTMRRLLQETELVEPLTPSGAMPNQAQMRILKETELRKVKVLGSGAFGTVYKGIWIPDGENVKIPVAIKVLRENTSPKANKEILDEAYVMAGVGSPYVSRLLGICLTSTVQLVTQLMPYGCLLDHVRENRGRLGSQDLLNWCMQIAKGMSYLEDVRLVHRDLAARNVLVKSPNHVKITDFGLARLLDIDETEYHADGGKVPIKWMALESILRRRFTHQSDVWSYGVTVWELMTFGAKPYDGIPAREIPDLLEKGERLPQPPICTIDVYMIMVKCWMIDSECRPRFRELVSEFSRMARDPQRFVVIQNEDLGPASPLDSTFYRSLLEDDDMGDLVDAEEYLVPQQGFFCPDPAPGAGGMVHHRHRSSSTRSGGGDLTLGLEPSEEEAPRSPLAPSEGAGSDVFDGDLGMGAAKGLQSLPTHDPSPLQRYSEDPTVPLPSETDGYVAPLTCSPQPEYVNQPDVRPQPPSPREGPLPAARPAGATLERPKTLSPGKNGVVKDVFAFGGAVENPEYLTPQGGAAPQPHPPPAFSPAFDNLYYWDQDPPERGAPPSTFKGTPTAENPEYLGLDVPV

[4] = reduced viability of SK-BR-3 breast cancer cells – cell-based, 24 h, human, pilot screen (AID 572;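 active means viability at or below 10% of carrier control in both of two separate runs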;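 further: compound exposure lasted between 18 and 24 h rather than exactly 24 h; 100% = carrier-treated control wells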); conditions: SK-BR-3 viability, CellTiter-Glo luminescence, at 10 µM, stronger effect = lower value
[5] = HUVEC growth inhibition – cell-based, human, primary screen (AID 575); conditions: HUVEC proliferation, CellTiter-Glo luminescence, 72 h; at 10 µM; stronger effect = lower value;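 further: 100% = median of untreated cell wells with 0.1% DMSO on each plate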
Method in brief: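 Assay system: Primary human umbilical vein endothelial cells | Quantity: 1250 cells per well | Medium: Supplemented EBM, 2% fetal bovine serum | Detection: CellTiter-Glo luminescence measuring cellular ATP | Read-out: % viability vs DMSO wells | Plate: Collagen-coated 384-well format | Times: 72 h exposure, 37 °C, 5% CO2, 30 min RT equilibration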

[6] = H69AR cell proliferation blockers – human, duplicate replicates, primary screen (AID 580;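 active means viability at or under a set limit in both replicates, limit being median viability minus 3 SD, cut at about 48% in these data, passing the limit was not always enough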;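 further: 100% = mean luminescence of untreated wells and 0% = no signal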); conditions: H69AR lung tumor cells viability, ATP luminescence, 72 h; at 10 µM; stronger effect = lower value
[7] = MRP1 drug-resistance reversers in H69AR cells – cell-based, doxorubicin co-treatment, pilot screen (AID 601;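 active means viability loss from added drug above about 55%, and viability with drug at most 40%, in both replicates, limit read from the data, passing the limit was not always enough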); conditions: CellTiter-Glo, 72 h, at 10 µM; for differential viability (reversal): stronger effect = higher value
[8] = yeast transport mutant growth inhibition pilot in 384-well plates, post-Golgi transport modulator project (AID 636; in the data active means inhibition above about 31%); conditions: absorbance 615 nm, about 18 h, stronger effect = higher value
[9] = growth suppression of yeast trafficking mutant, preliminary HTS, modulators of trafficking downstream of Golgi apparatus project, 1536-format plate, OD 615 nm (AID 637; in the data active means inhibition above about 30%); conditions: yeast transport mutant growth, absorbance 615 nm, 18 h; stronger effect = higher value
[10] = H69AR cells + 2 uM doxorubicin, measured here: viability with 2 uM doxorubicin, stronger effect = lower value
[11] = H69AR cells, compound alone cytotoxicity

Structure (SMILES) | inhibition [1] | viability [2] [%] | Her2 level [3] | viability [4] | viability [5] | viability [6] | differential viability (reversal) ([7]; H69AR cells + 2 uM doxorubicin) | viability [7, 10] [%] | viability [7, 11] [%] | inhibition [8] | inhibition [9]
O=c1[nH]c(=O)n(Cc2ccccc2)c(O)c1C=NCCCO | 8% (inactive) | 100 | 96.5% (inactive) | 100% (inactive) | 94.1% (inactive) | 117% (inactive) | 27.1% (inactive) | 89.9 | 117 | -6.13% (inactive) | -0.65% (inactive)
O=C(c1ccncc1)C12CN3CN(CN(C3)C1)C2 | 0% (inactive) | 115 | 114% (inactive) | 115% (inactive) | 97.6% (inactive) | 89.5% (inactive) | 5.16% (inactive) | 84.4 | 89.5 | -3.25% (inactive) | -2.5% (inactive)
CC1CCN2c3nc4ccccn4c(=O)c3CC3(C(=O)N(C)C(=O)N(C)C3=O)C2C1 (centres undefined) | 0% (inactive) | 101 | 72.5% (inactive) | 101% (inactive) | 93% (inactive) | 93.5% (inactive) | -8.53% (inactive) | 102 | 93.5 | -1.32% (inactive) | 1.64% (inactive)
CN1C(=O)N(C)C(=O)C2(Cc3ccccc3N3CCOCC32)C1=O (centres undefined) | 0% (inactive) | 104 | 88% (inactive) | 104% (inactive) | 94.8% (inactive) | 102% (inactive) | 8.12% (inactive) | 94 | 102 | -6.8% (inactive) | -2.86% (inactive)
NC(=O)CSP(=O)(c1ccccc1)c1ccccc1 | 0% (inactive) | 94 | 118% (inactive) | 94% (inactive) | 109% (inactive) | 102% (inactive) | 10.1% (inactive) | 92.3 | 102 | -8.53% (inactive) | -2.9% (inactive)
Cc1ccc(C(=O)C2CN3CCC2CC3)cc1 (centres undefined) | 0% (inactive) | 93 | 91% (inactive) | 93% (inactive) | 94.3% (inactive) | 97.6% (inactive) | 4.27% (inactive) | 93.3 | 97.6 | -4.55% (inactive) | 4.5% (inactive)
Cn1c(=O)cc(SCC(=O)N2CCC3(CC2)OCCO3)c2ccc(Cl)cc21 | 9% (inactive) | 116 | 94.5% (inactive) | 116% (inactive) | 87.6% (inactive) | 79.1% (inactive) | 8.79% (inactive) | 70.3 | 79.1 | -3.03% (inactive) | 1.77% (inactive)
O=C(c1ccc2nc(-c3ccco3)c(-c3ccco3)nc2c1)N1CCC2(CC1)OCCO2 | 0% (inactive) | 93 | 106% (inactive) | 93% (inactive) | 97.1% (inactive) | 90.5% (inactive) | 7.87% (inactive) | 82.7 | 90.5 | -4.87% (inactive) | 4.33% (inactive)
COc1ccccc1N1CCN(Cc2c(F)cccc2F)CC1 | 1% (inactive) | 89 | 88.5% (inactive) | 89% (inactive) | 107% (inactive) | 94.2% (inactive) | -2.56% (inactive) | 96.8 | 94.2 | -1.69% (inactive) | 0.98% (inactive)
COc1ccc(C2NCc3ccc4c(c3-n3cccc32)OCO4)cc1O (centres undefined) | 0% (inactive) | 110 | 73% (inactive) | 110% (inactive) | 40.7% (inactive) | 25.5% (active) | -41.5% (inactive) | 67 | 25.5 | -5.79% (inactive) | -5.56% (inactive)
C=CCn1c(O)c(C=NCCN(C)C)c(=O)[nH]c1=O | 0% (inactive) | 97.5 | 108% (inactive) | 97.5% (inactive) | 110% (inactive) | 97.2% (inactive) | 3.12% (inactive) | 94.1 | 97.2 | -0.39% (inactive) | -0.98% (inactive)
CCCCOc1ccc(CN2CCN(CCO)CC2)cc1 | 0% (inactive) | 74 | 91.5% (inactive) | 74% (inactive) | 94.7% (inactive) | 90.1% (inactive) | 12.2% (inactive) | 77.9 | 90.1 | 1.17% (inactive) | -1.64% (inactive)
c1cncc(CNC2=NCCCCC2)c1 | 1% (inactive) | 80.5 | 106% (inactive) | 80.5% (inactive) | 96.6% (inactive) | 97.4% (inactive) | 6.13% (inactive) | 91.3 | 97.4 | -0.78% (inactive) | -4.92% (inactive)
C=CCn1c(O)c(C(C)=Nc2ccc(N(CC)CC)cc2)c(=O)[nH]c1=O | 1% (inactive) | 102 | 105% (inactive) | 102% (inactive) | 62.6% (inactive) | 16.3% (active) | -63.3% (inactive) | 79.7 | 16.3 | -2.08% (inactive) | -8% (inactive)

Reference: PubChem BioAssay
